MLLE-PAM2 inh: blocks PAM2 peptide binding to the PABP1 MLLE domain; AID 588489; P11940; GST-MLLE / FITC-PAM2 fluorescence polarization; hit rate 0.36% among 360,000; inhibition, % at 20 µM; in the data active = inhibition above about 35%, passing the limit was not always enough;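 also: plate controls were DMSO wells with GST-MLLE for no effect and wells lacking GST-MLLE protein for full effect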
Target sequence (P11940 whole entry, looked up, the tested form may be a part): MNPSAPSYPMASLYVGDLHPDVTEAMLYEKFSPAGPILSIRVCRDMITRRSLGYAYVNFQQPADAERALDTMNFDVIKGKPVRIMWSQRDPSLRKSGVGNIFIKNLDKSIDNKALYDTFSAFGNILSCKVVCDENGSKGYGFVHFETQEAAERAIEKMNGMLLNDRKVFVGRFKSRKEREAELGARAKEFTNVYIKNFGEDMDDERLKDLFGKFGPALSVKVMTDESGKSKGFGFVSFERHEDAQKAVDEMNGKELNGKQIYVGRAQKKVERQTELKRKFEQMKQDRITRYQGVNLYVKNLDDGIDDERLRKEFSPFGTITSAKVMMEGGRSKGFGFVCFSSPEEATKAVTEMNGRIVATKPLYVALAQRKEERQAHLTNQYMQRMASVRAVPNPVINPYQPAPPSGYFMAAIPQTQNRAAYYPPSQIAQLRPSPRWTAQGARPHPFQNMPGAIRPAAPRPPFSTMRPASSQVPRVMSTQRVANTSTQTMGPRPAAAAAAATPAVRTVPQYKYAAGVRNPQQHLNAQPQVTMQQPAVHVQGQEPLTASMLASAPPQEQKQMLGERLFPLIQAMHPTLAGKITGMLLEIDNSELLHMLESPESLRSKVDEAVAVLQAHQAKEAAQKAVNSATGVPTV
eIF4H FP inh: inhibitors of RNA binding by human eIF4H | Q15056 | eIF4H fluorescence polarization binding assay | inhibition, % at 35 µM | hit rate 0.94% among 290,000 | AID 2012;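 also: calls also rest on retests at 20 µM and on dose response follow-up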
PABP FP inh: blocks human PABP binding to poly(A) RNA; P11940; fluorescence polarization; calls only at 35 µM; hit rate 1% among 290,000; AID 2014;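 also: calls also rest on retests at 20 µM and on dose response follow-up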
MT1-MMP act inh: blocks activation of human MT1-MMP; P50281; hit rate 0.061% among 360,000; AID 651647; HT1080 RFP-PRO-GFP cells, GFP/RFP ratio fluorescence, overnight; percent of plate control window, DMSO zero; GFP/RFP ratio change, % at 20 µM;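 active = GFP/RFP ratio change of at least 30% with cell ATP level not reduced by more than half and red fluorescence within 50% of control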
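Assay system: HT1080 RFP-PRO-GFP cells | Dosing: 20 µM single dose, 1% DMSO | Incubation: Cells overnight before dosing, compound overnight, 37 °C, 5% CO2 | Evaluation: GFP/RFP fluorescence ratio | Control set: DMSO-only wells and HT1080 RFP-L50D-GFP cell wells as references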
SKN-1 block: inhibitors of C. elegans SKN-1; inhibition, % at 21.8 µM; hit rate 0.49% among 360,000; C. elegans VP596 Pgst-4::GFP/RFP ratio, acrylamide-induced, 24 h;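 active = interference check ratio from 0.5 to 1.5 plus GFP to RFP signal ratio inhibition reaching or exceeding a fixed threshold, cut at about 30% in these data, passing the limit was not always enough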
Numbers without * were called inactive; i = inactive; ? = inconclusive; / = no result given; + = active, no number; ! = not active in a repeat. Only some compounds are listed: those with a hit (about 1.8% of all), similar ones and a draw of the others. Unless noted, no rule for the calls is given here.

SMILES	MLLE-PAM2 inh	eIF4H FP inh	PABP FP inh	MT1-MMP act inh	SKN-1 block
CCN(CC)c1ccc(N=Cc2ccccc2[N+](=O)[O-])cc1	24	2	i	52*	10
CCCc1cc(=O)oc2c(CNc3ccc(OCC)cc3)c(O)ccc12	-37	76	+	1	0
CCOC(=O)c1ccc(NC(=O)CSC(=S)N2CCOCC2)cc1	10	0	i	3	4
O=C(C[C@@H]1CC[C@@H]2[C@H](COC[C@H](O)CN2S(=O)(=O)c2ccccc2)O1)Nc1ccccc1	/	/	/	-1	-5
CC(C)c1ccc(-c2cc(C(=O)N3CCOCC3)c3cc(Br)ccc3n2)cc1	-7	-17	i	1	3
COc1ccc(S(=O)(=O)Nc2cccc3c2O[C@H](CN(C)Cc2ccncc2)[C@@H](C)CN([C@H](C)CO)C3=O)cc1	-11	/	/	2	10
CC12CCC(O)CC1=CCC1C2CCC2(C)c3[nH]ncc3CC12 (stereo unspecified)	-1	/	/	0	5
O=C(NCc1ccco1)c1c2c(nc3ccccc13)CCC2	6	89*	+	-17	9
Cc1ccc(-c2csc3ncn(CC#N)c(=O)c23)cc1	-18	39	i	0	4
Cc1ccc(Cn2c(=S)[nH]c3ccc(N4CCOCC4)cc3c2=O)o1	14	72*	+	7	22
O=Cc1ccccc1-n1cccn1	0	-9	i	2	-4
O=C1Nc2ccccc2C1=NN1CCCCCC1	-2	/	/	0	14
Cc1c([C@@H]2C[C@H]3CN(Cc4cccc(Cl)c4)C(=O)[C@]34CCCN24)cnn1C	-28	61	i	-10	13
CSc1nc2c(=S)[nH]c(=S)[nH]c2s1	39*	/	/	0	-9
O=C1C=CC(=O)N1c1ccccc1N1C(=O)C=CC1=O	44*	/	/	0	5
CC(=O)C12OC(C)(C)OC1CC1C3CCC4=CC(=O)C=CC4(C)C3(F)C(O)CC12C (stereo unspecified)	-7	/	/	-2	8
CSCC(C)N1CCC(n2nccc2NC(=O)CCOc2ccccc2)CC1 (stereo unspecified)	13	77	+	0	18
CCOC(=O)c1c2ccc(OCC(=O)N/N=C/c3ccc(C)cc3)cc2n2ccccc12	11	7	i	-7	-14
CCC1S/C(=C(\C#N)C(=O)NCc2ccco2)N(c2ccc(Br)cc2)C1=O (stereo unspecified)	3	73*	+	-6	-1
CC12CCC(=O)C=C1C(F)CC1C2C(O)CC2(C)C1CCC2(O)C(=O)CO (stereo unspecified)	-8	/	/	1	-3
CC(=O)c1ccc2c(c1)CC1(C2)Cc2cc3c(cc2C1)C(=O)CC3 (stereo unspecified)	0	/	/	-4	0
CSc1cccc(NC(=O)c2cccc3cccnc23)c1	-7	-17	i	-3	65*
Cc1c(C)n(C)c2ccc(C(=O)NCCN3CCOCC3)cc12	-13	3	i	2	50*
CCOC(=O)c1cc(-c2ccccc2)sc1NC(=O)C(C)N1C(=O)NC(C)(c2ccc(Cl)cc2)C1=O (stereo unspecified)	-46	+	+	-9	18
O=C(Nc1cc(Cl)ccc1Cl)c1noc2c1CCCC2	7	-7	i	5	-13
SMILES	MLLE-PAM2 inh	eIF4H FP inh	PABP FP inh	MT1-MMP act inh	SKN-1 block
O=C(c1sc2cc(F)ccc2c1Cl)N1CCN(c2ccccc2)CC1	7	76*	+	-2	20
C=CCn1c(COc2ccccc2)nnc1SCc1ccc(C#N)cc1	-28	-11	i	2	25
COc1cc2c(cc1OC)CN(C(=O)CC1CC3CCC1C3)CC2 (stereo unspecified)	0	4	i	0	-9
O=C(CSc1nnc2c(n1)[nH]c1ccccc12)NCc1ccco1	43*	26	i	3	-3
Cc1c(NC(=S)NC(=O)CSc2ccc(Cl)cc2)cccc1C(=O)O	41*	-4	i	-2	17
Cc1ccc(-c2cc(-c3cccc(F)c3)n[nH]2)c(O)c1	7	-1	i	0	29
Nc1ccc(N2CCCCCC2)cc1	/	83*	+	/	/
O=C(NCC1CCCO1)c1cc(-c2ccco2)nc2ccccc12 (stereo unspecified)	13	82*	+	-9	-8
O=C(N/N=C/c1ccc([N+](=O)[O-])o1)c1cc2c(ccc3ccccc32)o1	-5	76	+	-9	-12
CC(NC(=O)C1CCC(CNS(=O)(=O)c2ccccc2)CC1)c1ccccc1 (stereo unspecified)	-2	-6	i	-1	9
N/C(=N\OC(=O)COc1ccc(Cl)cc1Br)c1cccnc1	-9	-2	i	-1	4
Clc1cccc(Cl)c1C1Nc2cccc3cccc(c23)N1	-32	99*	+	-5	12
Cc1cccc(C)c1OCC(=O)Nc1nnc(C2CCCO2)s1 (stereo unspecified)	-3	-2	i	-6	37*
COc1ccc(NC(=O)CN2C(=O)NC(c3ccccc3)(c3ccccc3)C2=O)cc1OC	1	12	i	0	-21
COc1ccc(C(NC(=O)C2CCN(CCOc3ccc(Cl)cc3)CC2)c2cccs2)cc1 (stereo unspecified)	9	/	/	2	9
O=C(N/N=C/c1ccc(OC(=O)c2ccccc2Cl)cc1)c1ccccn1	-12	-10	i	-1	26
c1ccc(-c2ccc(C(c3ccccc3)n3ccnc3)cc2)cc1 (stereo unspecified)	5	-3	i	3	-5
COc1ccc2c(c1)c1nc3ccccc3nc1n2CC(=O)OC(C)C	70	127	+	-181	4
CC1(C(=O)NS(=O)(=O)c2ccc(F)cc2F)CCN1C(=O)C1(c2ccc(Cl)cc2)CCC1 (stereo unspecified)	2	/	/	-2	-3
O=C(NC(=S)Nc1ccc(S(=O)(=O)N2CCCC2)cc1)c1cccs1	47*	6	i	-1	0
CC(C)OC(=O)CN1CCN(C2c3ccccc3-c3ccccc32)CC1	10	-7	i	6	38*
O=C(Nc1ccc(F)cc1F)c1noc2c1CCC2	14	85*	+	0	1
CC(=O)Nc1sc(/C(C#N)=C\c2cccc(Cl)c2)nc1-c1ccc(C)cc1	i	127*	+	-2	35*
O=C(O)c1cc(-c2ccco2)nc2ccc(Br)cc12	24	87*	+!	-10	11
Cc1ccccc1Cn1ccc(NC(=O)c2cc3ncc(Br)cn3n2)n1	-2	53*	i	1	-6
COCCNc1ncnc2c1ncn2[C@H]1CN(Cc2ccncc2)C[C@@H](CO)O1	-4	/	/	-9	-5
Brc1ccc2oc(-c3ccn[nH]3)cc2c1	-1	-4	i	2	39*
CCCCNC(=O)CC1S/C(=N/N=C/c2ccc(OC)cc2)NC1=O (stereo unspecified)	-14	10*	i	0	-6
Cc1ccc(S(=O)(=O)c2cc3c(=O)n4ccccc4nc3n(Cc3ccco3)c2=N)cc1	-14	78*	+	-14	16
